Results taken from ChEMBL document CHEMBL2150916, “Dual inhibition of γ-oryzanol on cellular melanogenesis: inhibition of tyrosinase activity and reduction of melanogenic gene expression by a protein kinase A-dependent mechanism” (J Nat Prod, 2012).
The source made the active and inactive calls. No cut-off for these calls is given here.

Legend:
B16-F1 [1] = assay: Inhibition of melanin synthesis in mouse B16-F1 cells at 30 uM after 30 mins by Fontana-Masson staining; format: functional, cell-based; settings: in the assay text read “after 72 hrs” for “after 30 mins”
Procedure, shortened: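 B16F1 cells on slides treated with 30 μM, fixed in 4% paraformaldehyde for 30 min at room temperature. Melanin stained by Fontana−Masson (ammoniacal silver, gold chloride, sodium thiosulfate).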

[2] = target: T1, Tyrosinase (Agaricus bisporus) (UniProt O42713); assay: Inhibition of mushroom tyrosinase after 20 mins
T1 sequence (whole entry): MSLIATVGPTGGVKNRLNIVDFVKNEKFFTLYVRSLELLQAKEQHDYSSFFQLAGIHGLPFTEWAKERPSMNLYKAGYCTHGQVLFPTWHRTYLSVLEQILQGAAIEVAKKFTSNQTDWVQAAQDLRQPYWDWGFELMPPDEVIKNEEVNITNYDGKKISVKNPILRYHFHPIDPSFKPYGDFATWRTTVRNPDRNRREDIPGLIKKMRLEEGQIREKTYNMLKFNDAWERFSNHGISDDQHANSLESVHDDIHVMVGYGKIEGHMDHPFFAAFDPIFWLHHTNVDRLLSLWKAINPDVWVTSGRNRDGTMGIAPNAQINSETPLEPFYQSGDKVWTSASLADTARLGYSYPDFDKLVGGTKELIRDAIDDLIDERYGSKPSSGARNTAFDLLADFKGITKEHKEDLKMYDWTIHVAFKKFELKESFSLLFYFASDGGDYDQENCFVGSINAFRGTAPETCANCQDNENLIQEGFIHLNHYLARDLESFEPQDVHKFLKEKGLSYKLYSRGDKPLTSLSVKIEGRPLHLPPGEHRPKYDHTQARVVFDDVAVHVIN
Procedure, shortened: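 Mushroom tyrosinase in 0.1 M phosphate buffer with 0.03% (w/v) tyrosine as substrate, incubated 37 °C for 20 min. OD read at 492 nm; inhibition % = (1 − sample/control OD492) × 100. Arbutin positive control.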

B16-F1 [3] = assay: Inhibition of melanin synthesis in mouse B16-F1 cells at 3 uM after 72 hrs by spectrophotometric analysis relative to control; format: functional; settings: B16-F1, 72 h
Procedure, shortened: (§1)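 B16F1 cells treated 72 h (3 or 30 μM). After lysis and centrifugation at 12000g, pellets dissolved in 1 N NaOH at 60 °C for 1 h. Absorbance read at 400 nm against a synthetic melanin standard, normalized to Bradford protein. Arbutin positive control. Means ± SE of three independent experiments.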

B16-F1 [4] = assay: Inhibition of melanin synthesis in mouse B16-F1 cells at 30 uM after 72 hrs by spectrophotometric analysis relative to control; format: functional; settings: B16-F1, 72 h; procedure, shortened: as §1
B16-F1 [5] = assay: Inhibition of melanin synthesis in mouse B16-F1 cells after 72 hrs by spectrophotometric analysis; format: functional, cell-based; procedure, shortened: as §1
[6] = Cytotoxicity against mouse B16-F1 cells at 5 mM; format: cell-based; settings: b16-f1, 5000 µM
[7] = target: T2, Tyrosinase (Mus musculus) (UniProt P11344); assay: Inhibition of tyrosinase in mouse B16-F1 cells using L-DOPA as substrate at 3 uM after 72 hrs; format: cell-based
T2 sequence (whole entry): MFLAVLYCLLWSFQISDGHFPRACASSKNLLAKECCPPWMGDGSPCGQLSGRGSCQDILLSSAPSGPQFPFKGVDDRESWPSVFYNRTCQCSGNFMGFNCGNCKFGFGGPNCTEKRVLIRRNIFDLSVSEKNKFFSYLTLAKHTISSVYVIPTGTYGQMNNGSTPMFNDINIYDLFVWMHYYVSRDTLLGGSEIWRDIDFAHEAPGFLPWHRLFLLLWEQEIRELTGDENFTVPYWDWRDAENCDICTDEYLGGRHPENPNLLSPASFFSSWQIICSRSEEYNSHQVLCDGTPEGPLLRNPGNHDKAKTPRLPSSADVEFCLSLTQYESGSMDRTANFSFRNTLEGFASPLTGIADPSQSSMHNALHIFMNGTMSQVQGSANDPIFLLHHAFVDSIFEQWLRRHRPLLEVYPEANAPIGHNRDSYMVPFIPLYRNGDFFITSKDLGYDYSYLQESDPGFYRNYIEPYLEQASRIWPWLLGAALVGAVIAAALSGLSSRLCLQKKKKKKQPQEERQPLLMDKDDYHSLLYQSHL
Procedure, shortened: (§2)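 B16F1 cells treated 72 h with 3 or 30 μM. Cells lysed in 1% Triton X-100/PBS pH 6.8 and spun at 12000g, 4 °C. Supernatant mixed with 0.1% (w/v) L-DOPA; A475 followed over the first 2 h and normalized to total protein. Means ± SE of three independent experiments.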

[8] = target: T2, Tyrosinase (Mus musculus); assay: Inhibition of tyrosinase in mouse B16-F1 cells using L-DOPA as substrate at 30 uM after 72 hrs; format: cell-based; procedure, shortened: as §2
B16/F1 [9] = assay: Inhibition of PKA in mouse B16-F1 cells assessed as decrease of MITF mRNA expression at 3 uM after 72 hrs by RT-PCR analysis; format: cell-based
Procedure, shortened: (§3)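 B16F1 cells treated 72 h at 3 μM. Total RNA extracted with Trizol; cDNA made from 2 μg RNA with M-MLV reverse transcriptase and oligo(dT). qPCR run 95 °C 3 min, then 50 cycles of 95 °C 10 s, 56 °C 15 s, 72 °C 20 s, with melting-curve check. Expression calculated relative to cyclophilin. Means ± SE of three independent experiments.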

B16/F1 [10] = assay: Inhibition of PKA in mouse B16-F1 cells assessed as decrease of TRP-1 mRNA expression at 3 uM after 72 hrs by RT-PCR analysis; format: cell-based; procedure, shortened: as §3
B16/F1 [11] = assay: Inhibition of PKA in mouse B16-F1 cells assessed as decrease of dopachrome tautomerase mRNA expression at 3 uM after 72 hrs by RT-PCR analysis; format: cell-based; procedure, shortened: as §3
B16/F1 [12] = assay: Inhibition of PKA in mouse B16-F1 cells assessed as decrease of MITF promoter- dependent paired-box 3 mRNA expression at 3 uM after 72 hrs […]; format: cell-based
Procedure, shortened: (§4)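 Two-color oligonucleotide microarray on Mouse OneArray chips, comparing untreated and treated (3 μM) B16F1 cells labelled with Cy3/Cy5-dUTP. RNA extracted with RNAiso Plus and further purified. Arrays scanned and probe-level expression values computed.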

B16/F1 [13] = assay: Inhibition of PKA in mouse B16-F1 cells assessed as decrease of MITF promoter- dependent sex-determining region Y-box 10 mRNA expression at 3 uM after 72 hrs by […]; format: cell-based; procedure, shortened: as §4
B16/F1 [14] = assay: Inhibition of PKA in mouse B16-F1 cells assessed as decrease of MITF promoter- dependent lymphoid enhancer factor mRNA expression at 3 uM after 72 hrs by […]; format: cell-based; procedure, shortened: as §4
B16/F1 [15] = assay: Inhibition of PKA in mouse B16-F1 cells assessed as decrease of CREB mRNA expression at 3 uM after 72 hrs by […]; format: cell-based; procedure, shortened: as §4
B16/F1 [16] = assay: Inhibition of PKA in mouse B16-F1 cells assessed as decrease of MC1R mRNA expression at 3 uM after 72 hrs by RT-PCR analysis; format: cell-based
B16/F1 [17] = assay: Inhibition of PKA in mouse B16-F1 cells assessed as decrease of intracellular cAMP level at 3 uM after 72 hrs by colorimetric competitive immunoassay; format: cell-based
Procedure, shortened: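 Cellular cAMP in B16F1 cells after 72 h at 3 μM, measured by colorimetric competitive immunoassay kit. Means ± SE of three independent experiments.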

B16/F1 [18] = assay: Inhibition of PKA in mouse B16-F1 cells assessed as decrease of phosphorylated CREB expression at 3 uM after 72 hrs by immunoblotting; format: cell-based
Procedure, shortened: (§5)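 B16F1 cells treated 72 h at 3 μM. 40 μg total protein (Bradford) run on 10% SDS-PAGE and transferred to nitrocellulose. Blocked in TBS with 5% nonfat milk and 0.1% Tween 20. Probed with primary antibodies plus HRP secondaries and read by chemiluminescence. Band densities normalized to α-tubulin. Means ± SE of three independent experiments.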

B16/F1 [19] = assay: Inhibition of PKA in mouse B16-F1 cells assessed as effect on ERK2 phosphorylation at 3 uM after 72 hrs by immunoblotting; format: cell-based
B16/F1 [20] = assay: Inhibition of PKA in mouse B16-F1 cells assessed as effect on ERK2 mRNA expression at 3 uM after 72 hrs by RT-PCR analysis; format: cell-based
B16/F1 [21] = assay: Inhibition of PKA in mouse B16-F1 cells assessed as decrease of MITF mRNA expression at 3 uM after 72 hrs by RT-PCR analysis relative to control; format: cell-based; procedure, shortened: as §3
B16/F1 [22] = assay: Inhibition of PKA in mouse B16-F1 cells assessed as decrease of TRP-1 mRNA expression at 3 uM after 72 hrs by RT-PCR analysis relative to control; format: cell-based; procedure, shortened: as §3
B16/F1 [23] = assay: Inhibition of PKA in mouse B16-F1 cells assessed as decrease of dopachrome tautomerase mRNA expression at 3 uM after 72 hrs by RT-PCR analysis relative to control; format: cell-based; procedure, shortened: as §3
B16/F1 [24] = assay: Inhibition of PKA in mouse B16-F1 cells assessed as decrease of MITF protein expression at 3 uM after 72 hrs by immunoblotting relative to control; format: cell-based; procedure, shortened: as §5
B16/F1 [25] = assay: Inhibition of PKA in mouse B16-F1 cells assessed as decrease of TRP-1 protein expression at 3 uM after 72 hrs by immunoblotting relative to control; format: cell-based; procedure, shortened: as §5
B16/F1 [26] = assay: Inhibition of PKA in mouse B16-F1 cells assessed as decrease of dopachrome tautomerase protein expression at 3 uM after 72 hrs by immunoblotting relative to control; format: cell-based; procedure, shortened: as §5
[27] = Cytotoxicity against mouse B16-F1 cells; format: cell-based
Procedure, shortened: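 MTT assay on B16F1 murine melanoma cells tested over 300−0.03 μM. Cells grown in DMEM with 10% FBS and 1% penicillin/streptomycin at 37 °C, 5% CO2.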

COc1cc(/C=C/C(=O)O[C@H]2CC[C@]34C[C@]35CC[C@]3(C)[C@@H]([C@H](C)CCC=C(C)C)CC[C@@]3(C)[C@@H]5CC[C@H]4C2(C)C)ccc1O [GAMMA ORYZANOL]
inhibition (B16-F1 [1]): Active | inhibition [2]: Dose-dependent effect | inhibition at 3 µM (B16-F1 [3]): 13% | inhibition at 30 µM (B16-F1 [4]): 28% | inhibition (B16-F1 [5]): Dose-dependent effect | Activity [6]: Non-toxic | inhibition [7]: 29% | inhibition [8]: 26% | inhibition (B16/F1 [9]): 90% | inhibition (B16/F1 [10]): 94% | inhibition (B16/F1 [11]): 56% | inhibition (B16/F1 [12]): 29% | inhibition (B16/F1 [13]): 90% | inhibition (B16/F1 [14]): 40% | inhibition (B16/F1 [15]): 28% | inhibition (B16/F1 [16]): 56% | inhibition (B16/F1 [17]): 13% | inhibition (B16/F1 [18]): 57% | inhibition (B16/F1 [19]): inactive | inhibition (B16/F1 [20]): inactive | inhibition (B16/F1 [21]): 59% | inhibition (B16/F1 [22]): 69% | inhibition (B16/F1 [23]): 51% | inhibition (B16/F1 [24]): 64% | inhibition (B16/F1 [25]): 82% | inhibition (B16/F1 [26]): 92%

OC[C@H]1O[C@@H](Oc2ccc(O)cc2)[C@H](O)[C@@H](O)[C@@H]1O [ARBUTIN]
inhibition [2]: Active | Activity [27]: Toxic
